Compounds with a hit are over-represented: about 4.8% of the library has one in this group of screens.
NALP1 inh – NALP1 inflammasome inhibitors in reconstituted yeast, colorimetric, S. cerevisiae, triplicate retest; S. cerevisiae NALP1/ASC/caspase-1 growth, X-gal OD620, 72 h; inhibition, % at 10 µM; 0.61% of 280,000 active; in the data active = inhibition mostly above about 24%, no sharp cut-off; inactive = mostly below about 32%
ALR inh – inhibitors of human ALR sulfhydryl oxidase, primary screen, biochemical, H2O2 detection, HRP-luminol luminescence, single point. inhibition, % (no concentration beside the values). FAD-linked sulfhydryl oxidase ALR (Homo sapiens), P55789. purified ALR, DTT oxidation. 3.8% of 290,000 active;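 active = mean replicate inhibition above about 79%, with every replicate also reaching it, limit read from the data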
Target sequence (P55789 whole entry, looked up): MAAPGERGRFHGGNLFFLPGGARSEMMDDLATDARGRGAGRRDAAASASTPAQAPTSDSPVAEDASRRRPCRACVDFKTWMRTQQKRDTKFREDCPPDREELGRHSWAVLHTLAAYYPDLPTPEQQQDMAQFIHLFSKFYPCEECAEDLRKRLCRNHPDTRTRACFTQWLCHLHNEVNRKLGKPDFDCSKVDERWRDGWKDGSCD
Calb FLC – C. albicans growth inhibition with fluconazole, primary screen, CaCi-2 strain, Alamar Blue fluorescence | C. albicans CaCi-2 + fluconazole, 48 h | growth inhibition, % (no concentration beside the values) | AID 1979, 2009 | 0.57% of 300,000 active;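 active = growth inhibition above about 58% in most replicates, limit read from the data, passing the limit was not always enough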;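 note: all wells also contain fluconazole at 8 µg/ml as a sub-toxic cotreatment; 0% = median of DMSO wells and 100% = median of geldanamycin control wells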
NALP3 yeast inh – NALP3 inflammasome inhibitors in reconstituted yeast, primary screen, luminescence, uHTS | Yeast reconstituted NLRP3/ASC/caspase-1, beta-gal luminescence, 24 h | 0.39% of 330,000 active | inhibition, % at 10 µM;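 active = inhibition of 50% or more; inactive = inhibition below 50%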;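 note: plate controls were induced DMSO wells for no effect and uninduced yeast grown without galactose for full effect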
UCH37 inh – inhibitors of human UCH37 deubiquitinase, primary screen, biochemical, Ub-AMC cleavage, fluorescence. Ubiquitin carboxyl-terminal hydrolase isozyme L5 (Homo sapiens), Q9Y5K5. purified proteasome/UCH37. inhibition, % (no concentration beside the values). 0.33% of 330,000 active. AID 588478, 2011;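 active = mean inhibition over replicate wells above about 20%, limit read from the data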;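 note: 0% = compound-free wells with enzyme and 100% = wells lacking proteasome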
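Material: human UCH37 enzyme supplied as purified proteasome complex / Amount: 0.15 nM proteasome as dispensed / Buffer or medium: pH 7.4 Tris-HCl (50 mM) with ovalbumin, ATP-MgCl2, DTT / Times: preincubation 30 min, reaction 25 min, room temperature / Technique: AMC fluorescence from Ub-AMC cleavage, excitation 355 nm, emission 460 nm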
ATG4B inhibitor – ATG4B protease inhibitors, primary screen, biochemical, fluorescence, uHTS; inhibition, % at 8.33 µM; 0.51% of 340,000 active; ATG4B cleavage of LC3-PLA2, NBD-HPC fluorescence, 1 h; Cysteine protease ATG4B (Homo sapiens), Q9Y4P1; in the data active = inhibition above about 40%
Target sequence (Q9Y4P1 whole entry, looked up): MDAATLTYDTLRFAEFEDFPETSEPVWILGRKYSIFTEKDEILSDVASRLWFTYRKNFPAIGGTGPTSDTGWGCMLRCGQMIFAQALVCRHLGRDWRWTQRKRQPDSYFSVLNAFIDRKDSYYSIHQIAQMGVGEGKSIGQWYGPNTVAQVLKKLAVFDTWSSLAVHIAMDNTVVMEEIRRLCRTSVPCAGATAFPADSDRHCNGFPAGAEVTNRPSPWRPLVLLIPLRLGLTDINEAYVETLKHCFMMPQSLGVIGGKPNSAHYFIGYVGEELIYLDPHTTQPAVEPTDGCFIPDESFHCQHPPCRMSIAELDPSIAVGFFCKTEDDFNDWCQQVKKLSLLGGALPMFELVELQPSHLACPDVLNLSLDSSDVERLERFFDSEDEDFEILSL
The depositor's hits bear a star; i = inactive; . = not tested or not shown.

SMILES	NALP1 inh	ALR inh	Calb FLC	NALP3 yeast inh	UCH37 inh	ATG4B inhibitor
Cc1scc(C(=O)N/N=C/c2ccc([N+](=O)[O-])o2)c1C	0	-26	90*	18	.	.
COCCNC(=O)c1nc2ccccc2s1	38	-2	1	18	5	7
CC(C)n1c(NCc2ccc(N(C)C)cc2)nc2ccccc21	33	93*	-4	15	4	2
O=C(CNC(=O)c1ccc2c(c1)OCO2)NN=Cc1cccc([N+](=O)[O-])c1	.	.	.	.	3	.
CC1(C)CC(=O)c2cnc(N3CCN(c4ccccc4)CC3)nc2C1	20	.	-3	-9	-1	3
Cc1nn2c(NCCCN(C)C)c3c(nc2c1-c1ccccc1)CCC3	-1	88*	-15	5	-3	6
Cn1cccc1/C=C1/SC(=O)N(CC(=O)N2CCCC2)C1=O	15	-6	7	-4	-1	-4
Cc1ccc2c(=O)cc(C(=O)Nc3ccc(S(=O)(=O)Nc4onc(C)c4C)cc3)oc2c1	13	97*	2	0	9	-4
COc1ccc(NC(=O)c2cccc(OS(=O)(=O)N(C)C)c2)cc1	14	2	42	6	7	1
Oc1ccccc1N=N/C(=N/Nc1ccccc1O)c1ccccc1	.	-2	-10	18	4	-1
O=C(NC(=S)NNC(=O)c1cccs1)c1ccco1	22	97*	-3	15	2	-5
O=C(NC1CC2CCC(C1)N2Cc1nnnn1Cc1ccco1)NC12CC3CC(CC(C3)C1)C2 (centres undefined)	0	80*	-6	13	2	7
COc1ccc(OCC(=O)NN=C2CCCc3ccccc32)cc1	.	.	.	.	1	.
Cc1ccsc1C=Nc1ccc(O)cc1	-8	96*	21	22	17	-8
COc1ccc(C2NC(=O)c3sc(=S)n(-c4ccccc4)c3N2)cc1 (centres undefined)	-14	64	-3	20	3	8
CC(=O)c1c(O)cc(C)n(-c2ccc(F)cc2)c1=O	29*	-3	-5	10	6	-8
CC(=NNC(=O)c1cccnc1)c1ccccc1	.	.	.	.	2	.
CCc1cccc(CC)c1NC(=O)/C(C#N)=C/c1ccccc1C(F)(F)F	20	-53	-4	7	1	-2
Cc1ccn(CC(=O)N2CCCC(Nc3ccc(F)c(F)c3)C2)n1 (centres undefined)	3	4	8	19	-1	-7
CC(=NNC(=O)C1(C)NC(C)(C)Cc2ccccc21)c1ccccc1 (centres undefined)	.	.	.	.	4	.
Nc1ccc(SCc2cccnc2)cc1	13	100*	0	10	1	1
CCN1CCCC1CNC(=O)CS(=O)(=O)Cc1nc(-c2ccccc2C)oc1C (centres undefined)	12	-3	-2	4	6	0
CCC(=NNc1ccc([N+](=O)[O-])cc1)c1ccccc1	.	.	.	.	-3	.
CCNc1nc(NCC)nc(N(C)N)n1	8	84*	-16	1	3	4
COc1ccc(C=NNC(=O)C(=O)NCc2cccnc2)cc1OC	.	.	.	.	6	.
SMILES	NALP1 inh	ALR inh	Calb FLC	NALP3 yeast inh	UCH37 inh	ATG4B inhibitor
CON=C/C(C#N)=C/c1ccc(OC)c(OC)c1	.	.	.	.	11	.
COc1ccc(-c2[nH]ncc2-c2ccc3c(c2)OCCO3)c(O)c1	11	92*	-4	10	5	-12
NC(=NN=Cc1ccc([N+](=O)[O-])cc1)c1nonc1N	.	.	.	.	2	.
CC(=O)c1cccc(NC(=O)CSC(=O)c2ccccc2)c1	32	99*	5	9	-6	-8
Nc1c(S(=O)(=O)c2ccccc2)c2nc3ccccc3nc2n1C1CC1	-9	99*	-7	6	-445	-5
CCn1c(=O)c2cc(C(=O)NCCN3CCOCC3)sc2c2ccccc21	-15	94*	-7	-3	-165	-5
CON=CCC(=O)Nc1ccc(F)cc1F	.	.	.	.	2	.
CS(=O)(=O)c1nsc2nc(=O)c(/C=C3\C=Nc4ccccc43)c(N)n12	11	90*	-3	5	2	13
COc1cc(C)c(-c2cc(C(=O)O)c(C)o2)cc1C(C)C	17	97*	2	18	2	0
Nc1cccc(-c2cn3cccnc3n2)c1	-5	99*	12	4	6	3
CCCCNc1nc(CC)c2c(c1C#N)CCCC2	41*	0	0	-3	-6	-9
COC(=O)CCC(=O)NC(=S)Nc1cc(Cl)ccc1Cl	42*	4	-12	36	4	-13
O=c1[nH][nH]c(-c2ccccc2O)c1C(C[N+](=O)[O-])c1ccc(Cl)cc1Cl (centres undefined)	70*	.	3	16	1	0
CCOc1ccccc1NC(=O)/C(C#N)=C/c1c(C)nn(-c2ccccc2)c1Cl	18	7	-1	20	2	1
CCc1c(O)nc(SCC(=O)Nc2ccccc2C)[nH]c1=O	10	99*	-3	16	7	-2
COc1cc(CN2CC(=O)N(c3ccccc3Cl)C2=S)cc(OC)c1OC	6	-3	6	12	0	-5
CCOc1ccc2[nH]c3c(NCCO)ncnc3c2c1	-3	89*	0	6	-268	-6
NC(=O)c1ccsc1NC(=O)COC(=O)c1cccnc1Cl	.	94*	.	15	4	-7
O=C1OCC/C1=C\c1ccc2c(c1)OCO2	7	-5	-1	-14	-3	-4
CCCC(=O)Nc1ccc(C(=O)NNC(=S)NC(=O)c2cccs2)cc1	5	14	-6	25	8	-11
CCN(CC)C(=NS(=O)(=O)c1ccc(F)cc1)c1ccccc1	.	.	.	.	0	.

Assay outcomes: PubChem BioAssay, several laboratories
